The list is not random: actives were taken first. Their share in the collection is about 1.5%.
FLuc act counter: affects firefly luciferase, flagging false hits in luciferase stimulation screens; P08659; ATPlite luciferase biochemical, luminescence, 10 min; 0 = ATP-free wells, 1 = DMSO control; activation factor at 10 µM; 200,000 tested, under 10 active; AID 1027;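 active = luciferase activation factor, scaled between plate controls, of at least 2 with compound at 10 µM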
Target sequence (P08659 whole entry, looked up): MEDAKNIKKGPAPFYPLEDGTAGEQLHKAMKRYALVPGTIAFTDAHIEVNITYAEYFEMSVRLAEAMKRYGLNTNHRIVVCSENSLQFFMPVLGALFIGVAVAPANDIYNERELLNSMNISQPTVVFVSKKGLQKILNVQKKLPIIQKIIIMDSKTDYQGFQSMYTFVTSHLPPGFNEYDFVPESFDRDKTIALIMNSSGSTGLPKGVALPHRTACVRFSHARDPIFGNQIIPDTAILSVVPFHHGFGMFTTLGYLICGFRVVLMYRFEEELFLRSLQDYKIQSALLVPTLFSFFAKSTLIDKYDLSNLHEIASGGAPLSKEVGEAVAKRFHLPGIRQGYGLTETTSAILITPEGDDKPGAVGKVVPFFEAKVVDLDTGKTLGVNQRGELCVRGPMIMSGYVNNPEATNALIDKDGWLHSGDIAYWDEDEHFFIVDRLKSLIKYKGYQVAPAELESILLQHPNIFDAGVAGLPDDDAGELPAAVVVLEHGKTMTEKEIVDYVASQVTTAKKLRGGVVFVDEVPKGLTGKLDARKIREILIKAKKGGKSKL
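Material: Luciferase/luciferin reagent mix | Doses: Test compounds dosed from 2 mM stocks in 100% DMSO | Timing: 10 min incubation after luciferase reagent addition, room temperature | Measured by: Luminescence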
TRAIL sens C8: sensitizes caspase-8 expressing cells to TRAIL. NB7+C8 cells + TRAIL, ATPlite viability luminescence. inhibition (viability loss, TRAIL sensitization), % at 10 µM. actives 1% (n = 360,000). AID 624354;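 active = compounds causing at least 50% loss of cell viability in the single-dose screen, relative to plate controls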
PPC-1+TRAIL kill: kills PPC-1 cancer cells in the presence of TRAIL | PPC-1 cells + TRAIL, ATPLite viability luminescence | cell killing (% activity), % at 4 µM or 5 µM | actives 0.41% (n = 220,000) | AID 1443;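 active = cell killing above 50% in the first pass at 4 µM, then a duplicate retest at 5 µM averaging 50% or more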;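 note: plate controls were cells with TRAIL plus DMSO for no effect and medium-only wells lacking cells for full effect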
FLuc inh counter: Photinus pyralis luciferase inhibition counter-screen. ATPLite firefly luciferase biochemical luminescence, 10 min. inhibition, % at 10 µM. P08659. actives 1.5% (n = 200,000);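 active = inhibition above about 50% when tested at 10 µM, limit read from the data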
Starred values were filed as active, the others as inactive.

For CC(/C=C/c1ccccc1)=N/NC(=O)c1cc([N+](=O)[O-])cc([N+](=O)[O-])c1 the results were FLuc act counter 1, TRAIL sens C8 52*, PPC-1+TRAIL kill 27 and FLuc inh counter -2.
Screening O=C(COc1ccc2ccccc2c1)Nc1nccs1 returned FLuc act counter 0.2, TRAIL sens C8 57*, PPC-1+TRAIL kill 46 and FLuc inh counter 84*.
Screening Nc1[nH]c(N=NC(=O)c2ccc(F)cc2)c2ccccc12 returned FLuc act counter 0.4, TRAIL sens C8 35, PPC-1+TRAIL kill 27 and FLuc inh counter 55*.
Screening CCc1ccccc1NC(=S)N(CCN(C)C)Cc1cccs1 returned FLuc act counter 1, TRAIL sens C8 3, PPC-1+TRAIL kill -2 and FLuc inh counter 2.
For Nc1nc(=S)c2ncn([C@@H]3O[C@H](CO)[C@@H](O)[C@H]3O)c2[nH]1 the results were TRAIL sens C8 73*.
COc1ccc(-c2cc(-c3ccccc3)no2)cc1 was read as TRAIL sens C8 59*.
For Cc1ccc(/C=C/C(=O)N2CCCC(C)C2)cc1 (configuration not stated) the results were FLuc act counter 0.3, TRAIL sens C8 38, PPC-1+TRAIL kill 41 and FLuc inh counter 75*.
`CC(C)c1ccc(/C=C/C(=O)NC2=NCCS2)cc1` gave FLuc act counter 0.3, PPC-1+TRAIL kill 39 and FLuc inh counter 67*.
Screening COc1cc(C(=O)Nc2cccc(-c3nc4cc(C)ccc4o3)c2)cc(OC)c1OC returned FLuc act counter 0.7, TRAIL sens C8 20, PPC-1+TRAIL kill 18 and FLuc inh counter 29.
Screening O=C(CSc1nn(-c2ccccc2)c(=S)s1)Nn1cnnc1 returned FLuc act counter 1.1, TRAIL sens C8 4, PPC-1+TRAIL kill 15 and FLuc inh counter -10.
Screening CCc1nnc(NC(=O)c2ccc3c(c2)C(=O)N(C(C)(C)C)C3=O)s1 returned FLuc act counter 0.3, TRAIL sens C8 38, PPC-1+TRAIL kill 24 and FLuc inh counter 69*.
For Clc1cccc(-c2ccc3nccn3c2)c1Cl the results were TRAIL sens C8 4.
`Cc1cc(C)nc(NN2C(=O)/C(=C/c3ccc(O)cc3)SC2=S)n1` gave FLuc act counter 1, TRAIL sens C8 -6, PPC-1+TRAIL kill -15 and FLuc inh counter -3.
Cc1ccc(NC2=CC(=O)C(=O)c3ccccc32)cc1 was read as FLuc act counter 0.7, TRAIL sens C8 91*, PPC-1+TRAIL kill 49 and FLuc inh counter 31.
`CCc1ccccc1NC(=O)CN(C)C(=O)c1cc(C2CC2)nc2c1cnn2C(C)C` gave TRAIL sens C8 -13.
For CC1(C)Cc2c(cnn2-c2ccc(F)cc2)C(NC(=O)C2=NNC(=O)CC2)C1 (configuration not stated) the results were TRAIL sens C8 -16.
O=C(Nc1ccon1)c1ccc(OC2CCCC2)cc1 was read as FLuc act counter 0.4, TRAIL sens C8 27, PPC-1+TRAIL kill 20 and FLuc inh counter 59*.
Screening Cc1ccc(-c2[nH]n3c(=O)c4c(nc3c2C)CCCC4)cc1 returned FLuc act counter 1, TRAIL sens C8 17, PPC-1+TRAIL kill 21 and FLuc inh counter 4.
For O=C(NCCOc1ccccc1F)C1CCC(=O)N(CCc2cccc(F)c2)C1 (configuration not stated) the results were TRAIL sens C8 -7.
O=C1c2ccccc2C(=O)c2c1cccc2N1CCCC1 was read as FLuc act counter 0.9, TRAIL sens C8 10, PPC-1+TRAIL kill 22 and FLuc inh counter 5.
For Cc1cc(N(C)C)ccc1N=Nc1ccc(N)cc1 the results were TRAIL sens C8 45.
N/C(=N\OC(=O)c1ccc(Cl)c([N+](=O)[O-])c1)c1ccccn1 was read as FLuc act counter 0.7, TRAIL sens C8 9, PPC-1+TRAIL kill 17 and FLuc inh counter 26.
Screening CNC[C@H](Cc1ccccc1)NC[C@@H](Cc1cccc2ccccc12)NCCc1ccc(C)cc1 returned TRAIL sens C8 95*.
For O=C1Cc2c(-c3ccccc3)cc(-c3cccc(Cl)c3)nc2-c2ccccc2N1 the results were TRAIL sens C8 64*.
CSc1ccc(/C=N/Nc2cccc(C(=O)O)c2)cc1 was read as FLuc act counter 0.4, TRAIL sens C8 9, PPC-1+TRAIL kill -25 and FLuc inh counter 57*.
For CC(=O)Oc1ccc(/C=C/c2nc3ccccc3c(=O)o2)cc1 the results were TRAIL sens C8 76*.
CSc1ncccc1C(=O)Nc1ccc(S(=O)(=O)NC2=NCCCCC2)cc1 was read as FLuc act counter 1.1, TRAIL sens C8 -3, PPC-1+TRAIL kill 5 and FLuc inh counter -7.
`O=C(Sc1cccc2cccnc12)c1ccccc1Br` gave TRAIL sens C8 -4.
For O=C(COc1ccc(C(F)(F)F)cc1[N+](=O)[O-])Nc1cccc(C(F)(F)F)c1 the results were FLuc act counter 1.1, TRAIL sens C8 8, PPC-1+TRAIL kill 52* and FLuc inh counter -5.
For O=C1C=C(N2CCN(c3ccccn3)CC2)C(=O)c2c(O)ccc(O)c21 the results were TRAIL sens C8 50*.
`COc1cccc(CNC(=O)C2CCN(S(=O)(=O)N3CCC(C)CC3)CC2)c1` gave TRAIL sens C8 -19.
Screening COc1ccc2c(c1)CC/C(=C\c1ccc(OC)c(Cn3cccn3)c1)C2=O returned FLuc act counter 1, TRAIL sens C8 16, PPC-1+TRAIL kill -2 and FLuc inh counter 4.
Clc1ccc(/C=N/Nc2nnc(-c3ncc[nH]3)c3ccccc23)cc1 was read as FLuc act counter 0.3, TRAIL sens C8 54*, PPC-1+TRAIL kill 28 and FLuc inh counter 75*.
For COC(=O)c1cccc(NC(=O)/C=C/c2ccc3c(c2)OCO3)c1 the results were FLuc act counter 0.3, TRAIL sens C8 85*, PPC-1+TRAIL kill 48 and FLuc inh counter 69*.
`CCc1ccc(NC(=S)N2CCCCCCC2)cc1` gave FLuc act counter 0.5, TRAIL sens C8 35, PPC-1+TRAIL kill -2 and FLuc inh counter 54*.
`Cc1cccc(N2CCN(C(=S)Nc3ccc4nc(N5CCN(C)CC5)cc(C)c4c3)CC2)c1C` gave FLuc act counter 1, TRAIL sens C8 93* and FLuc inh counter 0.
`O/C(=C\c1ccc2ccccc2n1)c1ccc(O)cc1O` gave FLuc act counter 0.2, TRAIL sens C8 66*, PPC-1+TRAIL kill 48 and FLuc inh counter 83*.
For Cn1c(CNC(=O)CNS(=O)(=O)c2ccc(Cl)cc2)cc(=O)n(C)c1=O the results were TRAIL sens C8 -27.
For O=C(Nc1ccc(NC(=O)c2ccco2)nc1)c1cccnc1 the results were FLuc act counter 0.4, TRAIL sens C8 20, PPC-1+TRAIL kill 30 and FLuc inh counter 62*.
CS(=O)(=O)c1cnc2c(-c3ccc(F)cc3)cnn2c1N was read as FLuc act counter 0.5, TRAIL sens C8 36, PPC-1+TRAIL kill 31 and FLuc inh counter 46.
`COc1ccc(/C=N/Nc2nc3ccccc3o2)cc1O` gave FLuc act counter 0.3, TRAIL sens C8 47, PPC-1+TRAIL kill 44 and FLuc inh counter 66*.
O=C1C=C(Nc2ccc(O)cc2)C(=O)c2ccccc21 was read as TRAIL sens C8 43 and PPC-1+TRAIL kill 12.
`N#Cc1ccc(OCC(=O)NNC(=S)NC2CCCCC2)cc1` gave TRAIL sens C8 12.
For O=C(Nc1ccccn1)c1ccc2c(c1)OCCO2 the results were FLuc act counter 0.3, TRAIL sens C8 56* and FLuc inh counter 74*.
Screening O=C(NC(=S)Nc1ccccn1)c1ccc(-c2ccccc2)cc1 returned TRAIL sens C8 78*.
